Experimental data reported in ChEMBL document CHEMBL3875209, “Synthesis and biological evaluation of cis-restricted triazole/tetrazole mimics of combretastatin-benzothiazole hybrids as tubulin polymerization inhibitors and apoptosis inducers” (Bioorg Med Chem, 2017).

Tests used:
[1] = Antiproliferative activity against human DU145 cells after 48 hrs by MTT assay; type: functional, cell-based; settings: DU-145, 48 h
How it was run: (§1)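 MTT assay. Cells seeded in DMEM with 10% FBS and left 24 h at 37 °C in CO2 before compound treatment for 48 h. MTT (5 mg/mL stock) added for 4 h, formazan dissolved in DMSO, absorbance read at 570 nm. IC50 taken as the mean of three independent experiments.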

[2] = Antiproliferative activity against human HeLa cells after 48 hrs by MTT assay; type: functional, cell-based; how it was run: as §1
[3] = Antiproliferative activity against human A549 cells after 48 hrs by MTT assay; type: functional, cell-based; settings: A549, 48 h; how it was run: as §1
[4] = Antiproliferative activity against human HepG2 cells after 48 hrs by MTT assay; type: functional, cell-based; settings: HepG2, 48 h; how it was run: as §1
[5] = Antiproliferative activity against human MCF7 cells after 48 hrs by MTT assay; type: functional, cell-based; settings: MCF7, 48 h; how it was run: as §1
A549 [6] = test: Induction of mitochondrial membrane potential loss in human A549 cells at 100 nM after 48 hrs by JC-1 staining based flow cytometry (reference value: 3.8%); type: functional
A549 [7] = test: Induction of mitochondrial membrane potential loss in human A549 cells assessed as intact mitochondrial membrane at 100 nM after 48 hrs by JC-1 staining based flow cytometry (reference value: 95.9%); type: functional
A549 [8] = test: Induction of ROS generation in human A549 cells at 100 nM after 48 hrs by DCFDA staining based flow cytometry (reference value: 4.4%); type: functional

Structure (SMILES)	IC50 [1] [µM]	IC50 [2] [µM]	IC50 [3] [µM]	IC50 [4] [µM]	IC50 [5] [µM]	Activity (A549 [6]) [%]	Activity (A549 [7]) [%]	Activity (A549 [8]) [%]
COc1cc(OC)c2sc(-c3ccc(-n4nnnc4-c4cc(OC)c(OC)c(OC)c4)c(OC)c3)nc2c1	13.5	11.7	9.24	17	24.7	–	–	–
COc1cc(-c2cn(-c3ccc(-c4nc5cc(OC)c(OC)c(OC)c5s4)cc3C)nn2)cc(OC)c1OC	15.8	11.3	9.77	18.6	20.8	–	–	–
COc1cc(-c2nc3cc(OC)c(OC)c(OC)c3s2)ccc1-n1cc(-c2cc(OC)c(OC)c(OC)c2)nn1	15.9	17.8	11	29.9	27.8	–	–	–
COc1cc(-c2nc3cc(OC)c(OC)c(OC)c3s2)ccc1-n1nnnc1-c1cc(OC)c(OC)c(OC)c1	10.8	5.79	3.8	16	16.6	–	–	–
COc1cc(OC)c2sc(-c3ccc(-n4cc(-c5cc(OC)c(OC)c(OC)c5)nn4)cc3)nc2c1	9.33	9.05	7.61	17.4	19.9	–	–	–
COc1cc(-c2cn(-c3ccc(-c4nc5ccc(F)cc5s4)cc3)nn2)cc(OC)c1OC	8.12	3.46	1.41	7.76	10.7	–	–	–
COc1cc(-c2nc3cc(OC)c(OC)c(OC)c3s2)ccc1-n1cnnc1-c1cc(OC)c(OC)c(OC)c1	11.5	5.51	3.46	7.41	10.5	–	–	–
COc1cc(OC)c2sc(-c3ccc(-n4cc(-c5cc(OC)c(OC)c(OC)c5)nn4)c(C)c3)nc2c1	10.2	8.12	7.76	15.5	18.8	–	–	–
COc1ccc2nc(-c3ccc(-n4cnnc4-c4cc(OC)c(OC)c(OC)c4)cc3)sc2c1	11.2	10	7.24	11.6	9.5	–	–	–
COc1cc(-c2nc3ccc(F)cc3s2)ccc1-n1cc(-c2cc(OC)c(OC)c(OC)c2)nn1	14.2	10.1	6.02	13.9	16.1	–	–	–
COc1cc(-c2nncn2-c2ccc(-c3nc4cc(OC)c(OC)c(OC)c4s3)cc2)cc(OC)c1OC	0.46	0.21	0.091	1.27	3.15	–	–	–
COc1cc(OC)c2sc(-c3ccc(-n4cnnc4-c4cc(OC)c(OC)c(OC)c4)cc3)nc2c1	11.8	4.13	5.04	9.65	8.21	–	–	–
COc1cc(OC)c2sc(-c3ccc(-n4cc(-c5cc(OC)c(OC)c(OC)c5)nn4)c(OC)c3)nc2c1	0.41	0.37	0.24	1.47	4.36	–	–	–
COc1ccc2nc(-c3ccc(-n4cnnc4-c4cc(OC)c(OC)c(OC)c4)c(OC)c3)sc2c1	11.6	8.76	9.06	9.05	14.7	–	–	–
COc1cc(-c2nc3ccc(F)cc3s2)ccc1-n1cnnc1-c1cc(OC)c(OC)c(OC)c1	7.58	2.81	1.22	2.75	2.49	–	–	–
COc1cc(-c2nc3ccc(F)cc3s2)ccc1-n1nnnc1-c1cc(OC)c(OC)c(OC)c1	4.77	4.36	1.38	1.24	1.52	–	–	–
COc1cc(-c2nnnn2-c2ccc(-c3nc4cc(OC)c(OC)c(OC)c4s3)cc2)cc(OC)c1OC	7.24	6.16	3.54	8.51	8.68	–	–	–
COc1cc(-c2nnnn2-c2ccc(-c3nc4cc(OC)c(OC)c(OC)c4s3)cc2C)cc(OC)c1OC	14.8	9.81	7.41	23.4	17.5	–	–	–

Structure (SMILES)	IC50 [1] [µM]	IC50 [2] [µM]	IC50 [3] [µM]	IC50 [4] [µM]	IC50 [5] [µM]	Activity (A549 [6]) [%]	Activity (A549 [7]) [%]	Activity (A549 [8]) [%]
COc1cc(-c2nncn2-c2ccc(-c3nc4ccc(F)cc4s3)cc2)cc(OC)c1OC	8.21	7	6.58	10.4	12.5	–	–	–
COc1cc(-c2nnnn2-c2ccc(-c3nc4ccc(F)cc4s3)cc2C)cc(OC)c1OC	1.14	0.97	0.24	1.69	3.23	–	–	–
COc1ccc2nc(-c3ccc(-n4nnnc4-c4cc(OC)c(OC)c(OC)c4)c(C)c3)sc2c1	15.9	11	4.78	10.5	12.6	–	–	–
COc1ccc2nc(-c3ccc(-n4cc(-c5cc(OC)c(OC)c(OC)c5)nn4)c(C)c3)sc2c1	18.2	13.1	15.8	20.1	22	–	–	–
COc1cc(OC)c2sc(-c3ccc(-n4cnnc4-c4cc(OC)c(OC)c(OC)c4)c(OC)c3)nc2c1	10.2	6.45	7.24	9.2	8.57	–	–	–
COc1ccc2nc(-c3ccc(-n4nnnc4-c4cc(OC)c(OC)c(OC)c4)cc3)sc2c1	9.12	6.6	3.8	9.05	11.2	–	–	–
COc1ccc2nc(-c3ccc(-n4cc(-c5cc(OC)c(OC)c(OC)c5)nn4)cc3)sc2c1	12.3	11.5	6.3	12.4	22.9	–	–	–
COc1cc(-c2nnnn2-c2ccc(-c3nc4ccc(F)cc4s3)cc2)cc(OC)c1OC	4.57	2.23	2.07	7.95	8.57	–	–	–
COc1cc(-c2cn(-c3ccc(-c4nc5cc(OC)c(OC)c(OC)c5s4)cc3)nn2)cc(OC)c1OC	14.8	11.5	8.54	15.5	9.12	–	–	–
COc1cc(-c2nncn2-c2ccc(-c3nc4cc(OC)c(OC)c(OC)c4s3)cc2C)cc(OC)c1OC	0.7	0.21	0.23	1.25	2.99	–	–	–
COc1cc(OC)c2sc(-c3ccc(-n4nnnc4-c4cc(OC)c(OC)c(OC)c4)c(C)c3)nc2c1	11.7	8.7	5.38	9.74	17.2	–	–	–
COc1cc(OC)c2sc(-c3ccc(-n4cnnc4-c4cc(OC)c(OC)c(OC)c4)c(C)c3)nc2c1	1.04	0.93	0.26	2.54	5.35	–	–	–
Cc1cc(-c2nc3cc(F)ccc3s2)ccc1N	–	–	–	–	–	16	81.8	10
COc1cc(OC)c2sc(-c3ccc(-n4nnnc4-c4cc(OC)c(OC)c(OC)c4)cc3)nc2c1	19.9	10.2	7.24	22.4	31.6	–	–	–
COc1ccc2nc(-c3ccc(-n4cc(-c5cc(OC)c(OC)c(OC)c5)nn4)c(OC)c3)sc2c1	18.6	11.1	10.7	16.4	15.5	–	–	–
COc1ccc2nc(-c3ccc(-n4nnnc4-c4cc(OC)c(OC)c(OC)c4)c(OC)c3)sc2c1	5.67	4.56	2.25	1.67	3.45	–	–	–
COc1cc(-c2cn(-c3ccc(-c4nc5ccc(F)cc5s4)cc3C)nn2)cc(OC)c1OC	7.33	6.76	3.38	8.05	10.8	–	–	–
